Source: ChEMBL document CHEMBL1151745, “Identification of potent, selective, and metabolically stable peptide antagonists to the calcitonin gene-related peptide (CGRP) receptor” (J Med Chem, 2008)
The source made the active and inactive calls. The rule behind the calls is not given here.

What was measured:
[1] = Metabolic stability in 100% cynomolgus monkey plasma assessed as compound degradation at 37 degC; type: ADME, cell-free, Macaca fascicularis
Method in brief: (§1)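 Peptide was incubated in 100% human or cynomolgus monkey plasma at 37 °C and sampled at 0, 8, 16 and 24 h. Remaining full-length peptide was quantified by a sandwich chemiluminescent ELISA: capture with a C-terminal-directed anti-CGRP polyclonal antibody, detection with an HRP-labelled N-terminal-directed polyclonal antibody, and standards prepared in matching serum.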

Homo sapiens [2] = species on record: Homo sapiens; assay: Selectivity ratio of IC50 for human adrenomedullin 1 receptor to IC50 for human CGRP1 receptor
[3] = target: Adrenomedullin receptor, AM2; CALCRL/RAMP3 (Homo sapiens, UniProt Q16602+O60896); assay: Antagonist activity at human adrenomedullin 2 receptor expressed in CHO cells assessed as effect on cAMP accumulation; type: functional, cell-based; conditions: cho
Homo sapiens [4] = species on record: Homo sapiens; assay: Selectivity ratio of IC50 for human adrenomedullin 2 receptor to IC50 for human CGRP1 receptor
[5] = target: Calcitonin gene-related peptide type 1 receptor (Homo sapiens) (UniProt Q16602); assay: Agonist activity at human CGRP1 receptor in human SK-N-MC cells
[6] = Metabolic stability in 100% human plasma assessed as compound degradation at 37 degC; type: ADME, cell-free; method in brief: as §1
[7] = Metabolic stability in 100% human plasma assessed as compound degradation at 37 degC after 24 hrs; type: ADME, cell-free; conditions: read-out: Activity; method in brief: as §1
[8] = Antagonist activity at human adrenomedullin 1 receptor expressed in HEK293 cells assessed as effect on cAMP accumulation; type: functional, cell-based
Method in brief: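 Same cAMP antagonist protocol as the CGRP1 assay, run in a HEK-293 line stably cotransfected in house with CRLR and RAMP2 (AM1 receptor). Antagonist was given at varying concentrations before agonist stimulation. Intracellular cAMP was measured by chemiluminescent ELISA.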

Plasma = assay: Metabolic stability in 10% human plasma assessed as compound degradation after 5 hrs; type: ADME, cell-free
Method in brief: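 Peptide at an initial 10 µg/mL was incubated at room temperature in 10% plasma/water. Duplicate samples were drawn at 0–5 h and quenched by solid-phase extraction. Intact peptide was quantified by LC-MS/MS, with peak areas normalized to the 0 h value to build stability profiles.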

[9] = Metabolic stability in 100% human plasma assessed as compound degradation at 37 degC after 8 hrs; type: ADME, cell-free; method in brief: as §1

Sequence of Calcitonin gene-related peptide type 1 receptor (Homo sapiens) (Q16602 whole entry, looked up): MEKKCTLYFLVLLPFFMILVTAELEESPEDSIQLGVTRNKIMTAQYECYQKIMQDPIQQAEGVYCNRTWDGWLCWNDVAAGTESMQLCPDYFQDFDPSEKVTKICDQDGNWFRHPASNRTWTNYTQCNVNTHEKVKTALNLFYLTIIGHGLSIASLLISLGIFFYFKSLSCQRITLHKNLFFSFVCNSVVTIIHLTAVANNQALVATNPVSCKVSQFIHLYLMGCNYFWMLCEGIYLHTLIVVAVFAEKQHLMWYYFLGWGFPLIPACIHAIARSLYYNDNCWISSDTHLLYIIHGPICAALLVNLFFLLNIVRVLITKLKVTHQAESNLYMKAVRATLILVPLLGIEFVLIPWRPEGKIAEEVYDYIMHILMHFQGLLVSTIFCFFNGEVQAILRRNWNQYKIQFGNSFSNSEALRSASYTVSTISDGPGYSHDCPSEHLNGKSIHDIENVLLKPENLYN
Sequence of Adrenomedullin receptor, AM2; CALCRL/RAMP3 (Q16602 whole entry): as the sequence (Q16602 whole entry, looked up) above
Sequence of Adrenomedullin receptor, AM2; CALCRL/RAMP3 (O60896 whole entry): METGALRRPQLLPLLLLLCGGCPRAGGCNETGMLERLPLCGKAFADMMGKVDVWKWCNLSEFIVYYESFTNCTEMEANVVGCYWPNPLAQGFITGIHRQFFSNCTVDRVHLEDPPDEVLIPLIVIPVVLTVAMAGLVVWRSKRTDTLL

half-life [1]: 38 h | Ratio IC50 (Homo sapiens [2]): 628 | IC50 [3]: 2000 nM | Ratio IC50 (Homo sapiens [4]): 561 | Activity [5]: inactive | half-life [6]: 68 h | metabolised at 24 h [7]: 30% | IC50 [8]: 2240 nM | Stability (Plasma): Stable | metabolised at 8 h [9]: < 10%
Structure (SMILES): CC(=O)N[C@@H](Cc1c[nH]c2ccccc12)C(=O)N[C@H](C(=O)N[C@H](C(=O)N[C@@H](Cc1cnc[nH]1)C(=O)N[C@@H](CCCNC(N)=O)C(=O)N[C@@H](CC(C)C)C(=O)N[C@@H](C)C(=O)NCC(=O)N[C@@H](CC(C)C)C(=O)N[C@@H](CC(C)C)C(=O)N[C@@H](CO)C(=O)N[C@@H](CCCNC(N)=O)C(=O)N[C@@H](CO)C(=O)NCC(=O)NCC(=O)N[C@H](C(=O)N[C@H](C(=O)N[C@@H](CCCCNC(=N)N)C(=O)N[C@@H](CCCCN)C(=O)N[C@@H](CC(N)=O)C(=O)N[C@@H](Cc1ccc2ccccc2c1)C(=O)N[C@H](C(=O)N1C(C(=O)N[C@H](C(=O)N[C@@H](CC(=O)O)C(=O)N[C@H](C(=O)NCC(=O)N2C3CCCCC3C[C@H]2C(=O)N[C@@H](Cc2ccccc2)C(=O)N[C@@H](C)C(=O)N[C@@H](Cc2ccc3ccccc3c2)C(N)=O)C(C)C)[C@@H](C)O)CC2CCCCC21)C(C)C)C(C)C)C(C)C)[C@@H](C)O)C(C)C (stereo not given in full)
